STAT3 blocker: STAT3 signaling inhibition. inhibition, % at 5.5 µM. hit rate 0.89% among 190,000. U3A cells, IL-6 STAT3-luciferase reporter, luminescence; host cell line lacks STAT1;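 active = inhibition above the mean inhibition across all screened compounds plus 3 SD, cut at about 44% in these data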;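 note: 0% = DMSO only wells and 100% = 100 µM nifuroxazide control wells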
b-catenin transl: beta-catenin nuclear translocation modulation; nuclear translocation activity, % at 5 µM; hit rate 0.3% among 190,000; HeLa beta-catenin nuclear translocation, immunofluorescence imaging;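 active = nuclear translocation activity above 50% at 5 µM, with a well cell count of 50 or more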;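 note: per-cell ratio of nuclear to cytoplasmic median beta-catenin stain intensity; plate controls were DMSO negative control for no effect and GSK-3 inhibitor IX positive control for full effect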
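Test system: human HeLa cells, native beta-catenin. Compound dosing: 5 µM primary single dose, 0.1% DMSO, 0.02–20 µM confirmation series. Incubation: compound exposure 24 h at 37°C. Detection: beta-catenin immunostaining with DAPI counterstain, 20x imaging, 6 fields/well. Read-out basis: Nuclear/cytoplasmic beta-catenin signal ratio, % activation.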
STAT1 inh: inhibitors of IFN-gamma induced STAT1 signaling; NIH 3T3 STAT1-luciferase reporter, luminescence; AID 920; hit rate 0.35% among 200,000; inhibition, % at 5.5 µM;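 active = inhibition above a set limit, the mean inhibition across all tested compounds plus 3 SD, cut at about 34% in these data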;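 note: 0% = IFN-gamma with DMSO and 100% = IFN-gamma with 300 µM nifuroxazide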
STAT3 act: STAT3 signaling activation | U3A cells, IL-6 STAT3-luciferase reporter, luminescence; 100% = signal with IL-6 EC80 alone | activation (% of control), % at 5.6 µM | hit rate 0.91% among 190,000;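 active = activation above the screen-wide mean of compound activation plus 3 SD, cut at about 130% in these data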;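 note: 0% = background luminescence of wells with medium and substrate only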
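Test system: Human STAT1-deficient U3A cells with stable STAT3-luciferase reporter | Also added: Interleukin-6, 33 ng/mL | Timing: Compound pre-incubation 1 h before IL-6, then 6 h stimulation at 37 °C | Technique: Luciferase reporter luminescence | Read-out: Percent of IL-6-only median luminescence | Benchmarks: IL-6-only wells as 100% reference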
MT stabilizer: microtubule stabilizers in HeLa cells | HeLa tubulin immunostaining HCS, 24 h; share of cells brighter than vehicle mean+2SD | % tubulin-high responders, % at 10 µM | hit rate 0.83% among 200,000 | AID 2205;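 active = plate Z-score above 3 for both tubulin-high and condensed-nucleus cell shares, with cell loss under 80%, at 10 µM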;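 note: anti alpha tubulin signal scored within the nucleus-defined area of each cell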
Active calls of the source: *; x = no result shown. The list is not random: actives were taken first. Their share in the collection is about 2.4%.

SMILES | STAT3 blocker | b-catenin transl | STAT1 inh | STAT3 act | MT stabilizer
Cc1ccc(S(=O)(=O)Nc2ccc(C(=O)OCC(=O)N(CCC#N)c3ccccc3)cc2)cc1C | 4 | -1 | 4 | 95 | 4
C(=C\c1ccc2ccccc2n1)/c1ccccc1 | x | 0 | x | x | x
Cc1ccc(C(=O)Nc2ccc3c(c2)CCC3)cc1 | 88* | 0 | 64* | 24 | 2
CCC(C)Oc1ccccc1C1CC(=O)NC2=C1C(=O)CCC2 (stereo unspecified) | 5 | 10 | -2 | 99 | 60*
COc1cccc(C2C=C(c3ccc(OC)cc3OC)Nc3nnnn32)c1 (stereo unspecified) | 32 | x | 6 | 76 | 30*
Cn1c(=O)[nH]c(=O)c2c1nc(N1CCCC1)n2CCCSc1nc2ccccc2o1 | 11 | x | 7 | 96 | 2
CCOC(=O)c1oc2ccc(Cl)cc2c1NC(C)=O | 23 | 2 | 14 | 89 | 3
NC(=O)C1CCN(S(=O)(=O)Cc2ccccc2Cl)CC1 | 9 | -1 | -9 | 98 | 2
COc1cccc(-c2cc(C(=O)Nc3cccnc3)no2)c1 | -1 | 111* | -35 | 107 | 9
O=C(Cn1cnc2ccccc2c1=O)Nc1nc2ccccc2s1 | -38 | 0 | 4 | 136* | 1
O=C1OCC(CO)(CO)N=C1NNc1ccc(Cl)c(Cl)c1 | 2 | 2 | 4 | 105 | 4
COC(=O)c1c(C)[nH]c(-c2csc(N)n2)c1C | -1 | 0 | -19 | 102 | 13*
COc1ccc(C2C=C(c3ccccc3)Nc3nnnn32)cc1 (stereo unspecified) | 15 | -4 | -3 | 92 | 5
O=C(/C=C\Nc1ccc2c(c1)OCO2)c1ccccn1 | 103* | x | 87* | 11 | 4
O=C1CCC(C(=O)N2CCCC(C(=O)c3ccc4c5c(cccc35)CC4)C2)=NN1 (stereo unspecified) | 4 | -1 | 4 | 102 | 33*
COC(=O)C1=C(C)NC(C)=C(C(=O)OC)C1c1cc2ccc(C)cc2[nH]c1=O | -17 | 0 | 10 | 117 | 31*
CCOC(=O)COc1cccc2c(=O)n(CC(=O)NCc3ccccc3)ccc12 | x | 56* | x | x | x
CCN(CC)c1ccc(NC(=O)c2ccco2)c(C)c1 | 14 | x | -1 | 90 | 3
COC(=O)c1ccc(COc2ccccc2/C=N/NC(=O)c2cccnc2)cc1 | 23 | -1 | -11 | 82 | 6
CN(C)C(=O)N(CCCN1CCOCC1)Cc1cccc2ccccc12 | x | -1 | x | x | x
CC12CCC(=O)N1C(C(=O)OCC(=O)Nc1cc(S(=O)(=O)N3CCCCC3)ccc1Cl)CS2 (stereo unspecified) | 6 | -1 | -4 | 94 | 3
COc1ccc(/C=C/C(=O)OCC(=O)NC(=O)NC(C)(C)C)cc1 | 1 | -3 | -7 | 109 | 2
Cc1nn(-c2ccccc2C(=O)O)c(=O)c2ccccc12 | 8 | 2 | 8 | 97 | 2
COc1cccc(NC(=O)c2ncc(Cl)c(Cl)c2Cl)c1 | 11 | -1 | 3 | 93 | 2
CCC1CCCCN1C(=O)Cn1nc([N+](=O)[O-])c(Cl)c1C (stereo unspecified) | 3 | 0 | 4 | 103 | 3
SMILES | STAT3 blocker | b-catenin transl | STAT1 inh | STAT3 act | MT stabilizer
CNc1ccc(Br)cc(C(=O)/C=C/c2ccc(Cl)cc2Cl)c1=O | -4 | 1 | 1 | 108 | 9.3*
CCN(CC)c1ccc(NC(=O)c2ccccc2F)cc1 | 25 | x | -69 | 82 | 52*
Cc1cc(C)n(/N=C/c2ccccc2O)c(=O)c1 | 13 | 1 | 5 | 91 | 4
O=C(O)c1cccc(NC(=O)c2ccc3c(c2)C(=O)N(CC2CCCO2)C3=O)c1 (stereo unspecified) | 30 | x | 37* | 75 | 1
CNc1cc(N2CCCC2)ccc1[N+](=O)[O-] | 16 | -3 | -7 | 95 | 3
Cc1nn(-c2ccccc2)c(C)c1/C=N/NC(=O)c1cc(-c2cccs2)[nH]n1 | -37 | 162* | -1 | 128 | 8.9*
Cc1nc2ccc(S(=O)(=O)Nc3cc(-c4nc5cccnc5s4)ccc3C)cc2s1 | -32 | 4 | -27 | 128 | 21*
COc1ccc(OC(=O)c2cnc3n(c2=O)CCS3)cc1 | x | -2 | x | x | x

Screening data: PubChem BioAssay, several laboratories
